Assay results as given in ChEMBL document CHEMBL6092133, “Enhancing the therapeutic window for Spectinamide anti-tuberculosis Agents: Synthesis, Evaluation, and activation of phosphate prodrug 3408” (Bioorg Med Chem Lett, 2024).

Tests used:
[1] = tested on: Mycobacterium tuberculosis; assay: (§1) Antibacterial activity against Mycobacterium tuberculosis Erdman harboring pFCA-LuxAB plasmid infected in female BALB/c mouse model assessed as log reduction in bacterial burden in lung at 400 mg/kg, SC administered once daily for 12 days starting from day 7 and measured 3 days post last treatment relative to untreated control; format: functional; conditions: time 15 day
Outline: (§2)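 BALB/c mice given a low-dose aerosol infection with M. tuberculosis Erdman pFCA-LuxAB. Dosing ran once daily for 12 consecutive days from day 7 post-infection: 10 mg/kg orally or 400 mg/kg, as the line states. Lung bacterial burden (log10 CFU) was compared with untreated control, six mice per group.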

[2] = Drug uptake in female BALB/c mouse plasma infected with Mycobacterium tuberculosis Erdman harboring pFCA-LuxAB plasmid at 400 mg/kg, SC measured after 8 hrs; format: ADME, organism-based; conditions: in vivo
Outline: (§3)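 Plasma was sampled from infected BALB/c mice in the acute efficacy study 15 min and 8 h after a 400 mg/kg dose. Parent drug and prodrug levels were each quantified in the prodrug-treated and parent-treated groups.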

[3] = Drug uptake in female BALB/c mouse plasma infected with Mycobacterium tuberculosis Erdman harboring pFCA-LuxAB plasmid at 400 mg/kg, SC measured after 15 mins; format: ADME, organism-based; conditions: in vivo, 0.25 h; outline: as §3
[4] = (§4) Prodrug conversion in female BALB/c mouse plasma infected with Mycobacterium tuberculosis Erdman harboring pFCA-LuxAB plasmid assessed as 2-(5-chloropyridin-2-yl)-N-((2R,4R,4aS,5aR,6S,7S,8R,9S,9aR,10aS)-4a,7,9-trihydroxy-2-methyl-6,8-bis(methylamino)decahydro-2H-benzo[b]pyrano[2,3-e][1,4]dioxin-4-yl)acetamide formation at 400 mg/kg, SC measured after 8 hrs; format: ADME, organism-based; conditions: in vivo; outline: as §3
[5] = as §4, with “15 mins” for “8 hrs”; format: ADME, organism-based; conditions: in vivo, 0.25 h; outline: as §3
[6] = tested on: Mycobacterium tuberculosis; assay: as §1, with “10” for “400”, “po” for “SC”; format: functional; conditions: time 15 day; outline: as §2

## CN[C@@H]1[C@H](O)[C@H](NC)[C@H]2O[C@]3(O)[C@H](O[C@@H]2[C@H]1O)O[C@H](C)C[C@H]3NC(=O)Cc1ccc(O)cn1
[1]
  log(activity): 1.13
[2]
  Drug uptake: Active
[3]
  Drug uptake: Active

## CN[C@@H]1[C@H](O)[C@H](NC)[C@H]2O[C@]3(O)[C@H](O[C@@H]2[C@H]1O)O[C@H](C)C[C@H]3NC(=O)Cc1ccc(OP(=O)(O)O)cn1
[1]
  log(activity): 1.11
[3]
  Drug uptake: Active
[4]
  Drug metabolism: metabolite_detected
[5]
  Drug metabolism: metabolite_detected

## CO[C@H]1/C=C/O[C@@]2(C)Oc3c(C)c(O)c4c(O)c(c(/C=N/N5CCN(C)CC5)c(O)c4c3C2=O)NC(=O)/C(C)=C\C=C\[C@H](C)[C@H](O)[C@@H](C)[C@@H](O)[C@@H](C)[C@H](OC(C)=O)[C@@H]1C [RIFAMPIN]
[6]
  log(activity): 1.21
